Experimental findings from ChEMBL document CHEMBL3632476, “Novel spirobicyclic artemisinin analogues (artemalogues): Synthesis and antitumor activities” (Eur J Med Chem, 2015) are described below.

For experiment [1], the system named is A549. Briefly: Cytotoxicity against human A549 cells assessed as inhibition of cell proliferation after 72 hrs by SRB assay. The following applies: A549, 72 h. Format: functional, cell-based. An outline of the steps:
(§1)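 SRB assay. Cells were seeded, cultured overnight, then exposed to a gradient of agent concentrations for 72 h. Absorbance was read at 560 nm.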
In general terms: Sulforhodamine B stains cellular protein and so reports cell mass.

The nature of experiment [2]: Cytotoxicity against human KB cells assessed as inhibition of cell proliferation after 72 hrs by SRB assay. Format: functional, cell-based. In a few lines:
as §1

Experiment [3] in a line: Cytotoxicity against human KB/VCR cells assessed as inhibition of cell proliferation after 72 hrs by SRB assay. Type of experiment: functional, cell-based. In a few lines: as §1
The test system of experiment [4] is KB. Briefly: Selectivity index, ratio of IC50 for human KB/VCR cells to IC50 for human KB cells. Format: functional.
In experiment [5] the test system is A549. Briefly: Selectivity index, ratio of IC50 for human A549 cells to IC50 for human KB cells. Type of experiment: functional.
Experiment [6] deals with KB. Put plainly: Potency index, ratio of IC50 for artemisinin to IC50 for test compound against human KB cells. Format: functional.
In experiment [7] the test system is A549. Briefly: Potency index, ratio of IC50 for artemisinin to IC50 for test compound against human A549 cells. Type of experiment: functional.
Experiment [8] in a line: Potency index, ratio of IC50 for artemisinin to IC50 for test compound against human KB/VCR cells. Format: functional.
The subject of experiment [9] is HepG2. Briefly: Cytotoxicity against human HepG2 cells by MTT assay. Format: functional, cell-based.
The test system of experiment [10] is L1210. Put plainly: Cytotoxicity against mouse L1210 cells by MTT assay. Format: functional, cell-based. For orientation: Tetrazolium dyes change colour on reduction, which living cells bring about.

Usually IC50 stands for the point on the concentration scale where inhibition reaches its midpoint.

On to `COc1ccc(C2=NO[C@@]3(C2)C(=O)O[C@@H]2O[C@@]4(C)CC[C@H]5[C@H](C)CC[C@@H]3[C@@]25OO4)cc1`, for which the IC50 in experiment [1], in experiment [2] and in experiment [3] was > 20 µM in each case.

For the molecule `C[C@@H]1CC[C@@H]2[C@]34OO[C@](C)(CC[C@@H]13)O[C@H]4OC(=O)[C@@]21CC(c2ccccc2)=NO1`, the 50% inhibitory concentration (IC50) in [1], in experiment [2] and in experiment [3] was > 20 µM in each case.

Turning to `C[C@@H]1CC[C@@H]2[C@]34OO[C@](C)(CC[C@@H]13)O[C@H]4OC(=O)[C@@]21CC(c2ccc(Cl)cc2)=NO1`, the values for the IC50 in experiment [1], in experiment [2] and in experiment [3] were > 20 µM, 13.9 µM and 14 µM, respectively.

`C[C@@H]1CC[C@@H]2[C@]34OO[C@](C)(CC[C@@H]13)O[C@H]4OC(=O)[C@@]21CC(c2c(Cl)cccc2Cl)=NO1`: the IC50 in experiment [1], in experiment [2] and in [3] was > 20 µM each time.

`COc1ccc(C2=NO[C@@]3(C2)C(=O)O[C@@H]2O[C@@]4(C)CC[C@H]5[C@H](C)CC[C@@H]3[C@@]25OO4)cc1OC`: the IC50 in experiment [1], in experiment [2] and in experiment [3] was > 20 µM throughout.

On to `COc1cc(C2=NO[C@@]3(C2)C(=O)O[C@@H]2O[C@@]4(C)CC[C@H]5[C@H](C)CC[C@@H]3[C@@]25OO4)cc(OC)c1OC`, for which the IC50 in experiment [1], in [2] and in [3] was > 20 µM throughout.

For the molecule `COC(=O)c1ccc(C2=NO[C@@]3(C2)C(=O)O[C@@H]2O[C@@]4(C)CC[C@H]5[C@H](C)CC[C@@H]3[C@@]25OO4)cc1`, the IC50 in experiment [2] and in [3] was > 20 µM throughout.

`C[C@@H]1CC[C@@H]2[C@]34OO[C@](C)(CC[C@@H]13)O[C@H]4OC(=O)[C@@]21C[C@@H]2c3ccccc3CCN2O1`: the “Ratio IC50” value in experiment [4] and in experiment [5] was 3 in each case. Besides, the values for the IC50 in experiment [1], in experiment [2] and in experiment [3] were 9.93 µM, 2.91 µM and 14 µM, respectively.

For the molecule `C[C@@H]1CC[C@@H]2[C@]34OO[C@](C)(CC[C@@H]13)O[C@H]4OC(=O)[C@@]21C[C@H]2c3ccccc3CCN2O1`, the IC50 in [2] and in [3] was > 20 µM each time.

For the molecule `COc1ccc2c(c1)CCN1O[C@@]3(C[C@H]21)C(=O)O[C@@H]1O[C@@]2(C)CC[C@H]4[C@H](C)CC[C@@H]3[C@@]14OO2`, the “Ratio IC50” value in experiment [6], in [7] and in experiment [8] was 4 each time. Besides, the IC50 in experiment [1] worked out at 5.01 µM; in [2] it was 1.47 µM; in [3] it was 3.16 µM.

Turning to `COc1ccc2c(c1)CCN1O[C@@]3(C[C@@H]21)C(=O)O[C@@H]1O[C@@]2(C)CC[C@H]4[C@H](C)CC[C@@H]3[C@@]14OO2`, the IC50 in [2] and in experiment [3] was > 20 µM each time.

Regarding `COc1cc2c(cc1OC)[C@H]1C[C@]3(ON1CC2)C(=O)O[C@@H]1O[C@@]2(C)CC[C@H]4[C@H](C)CC[C@@H]3[C@@]14OO2`, the IC50 is 4.69 µM in experiment [1], 2.53 µM in [2] and 2.35 µM in [3].

In the case of `COc1cc2c(cc1OC)[C@@H]1C[C@]3(ON1CC2)C(=O)O[C@@H]1O[C@@]2(C)CC[C@H]4[C@H](C)CC[C@@H]3[C@@]14OO2`, the IC50 in experiment [1], in experiment [2] and in experiment [3] was > 20 µM each time.

For the molecule `C[C@@H]1CC[C@@H]2[C@]34OO[C@](C)(CC[C@@H]13)O[C@H]4OC(=O)[C@@]21C[C@@H]2CCCN2O1`, the IC50 in experiment [1] is 10.5 µM; in [2], 2.34 µM; in experiment [3], 3.35 µM.

Turning to `C[C@@H]1CC[C@@H]2[C@]34OO[C@](C)(CC[C@@H]13)O[C@H]4OC(=O)[C@@]21C[C@@H]2COCCN2O1`, the IC50 in experiment [2] and in experiment [3] was > 20 µM in each case.

Consider `CO[C@H]1O[C@@H]2O[C@@]3(C)CC[C@H]4[C@H](C)CC[C@@H]([C@]15CC(c1ccc(Cl)cc1)=NO5)[C@@]24OO3`, for which the IC50 in experiment [2] and in experiment [3] was > 20 µM throughout.

As for `CO[C@@H]1O[C@@H]2O[C@@]3(C)CC[C@H]4[C@H](C)CC[C@@H]([C@]15CC(c1ccc(Cl)cc1)=NO5)[C@@]24OO3`, the IC50 in experiment [2] and in experiment [3] was > 20 µM throughout.

Regarding `CO[C@H]1O[C@@H]2O[C@@]3(C)CC[C@H]4[C@H](C)CC[C@@H]([C@]15CC(c1c(Cl)cccc1Cl)=NO5)[C@@]24OO3`, the IC50 in experiment [1] was 14.4 µM; in experiment [2], 5.29 µM; in experiment [3], 5.06 µM.

As for `CO[C@@H]1O[C@@H]2O[C@@]3(C)CC[C@H]4[C@H](C)CC[C@@H]([C@]15CC(c1c(Cl)cccc1Cl)=NO5)[C@@]24OO3`, the IC50 in experiment [1], in [2] and in [3] was > 20 µM each time.

For the molecule `COc1ccc2c(c1)CCN1O[C@@]3(C[C@H]21)[C@@H](OC)O[C@@H]1O[C@@]2(C)CC[C@H]4[C@H](C)CC[C@@H]3[C@@]14OO2`, the IC50 in [1], in [2] and in experiment [3] was > 20 µM each time.

For `COc1ccc2c(c1)CCN1O[C@@]3(C[C@H]21)[C@H](OC)O[C@@H]1O[C@@]2(C)CC[C@H]4[C@H](C)CC[C@@H]3[C@@]14OO2`, the IC50 in experiment [1], in [2] and in experiment [3] was > 20 µM each time.

Regarding `CCO[C@H]1O[C@@H]2O[C@@]3(C)CC[C@H]4[C@H](C)CC[C@@H]([C@]15C[C@@H]1c6ccc(OC)cc6CCN1O5)[C@@]24OO3`, the IC50 in experiment [1], in experiment [2] and in [3] was > 20 µM each time.

Consider `CCO[C@@H]1O[C@@H]2O[C@@]3(C)CC[C@H]4[C@H](C)CC[C@@H]([C@]15C[C@@H]1c6ccc(OC)cc6CCN1O5)[C@@]24OO3`, for which the IC50 in [1], in experiment [2] and in experiment [3] was > 20 µM in each case.

Take `COc1ccc2c(c1)CCN1O[C@@]3(C[C@H]21)[C@@H](F)O[C@@H]1O[C@@]2(C)CC[C@H]4[C@H](C)CC[C@@H]3[C@@]14OO2`: the half-inhibitory concentration (IC50) in experiment [2] and in experiment [3] was > 20 µM in each case.

Regarding `COc1ccc2c(c1)CCN1O[C@@]3(C[C@H]21)[C@H](F)O[C@@H]1O[C@@]2(C)CC[C@H]4[C@H](C)CC[C@@H]3[C@@]14OO2`, the IC50 in [2] and in [3] was > 20 µM each time.

Consider `COc1ccc2c(c1)CCN1O[C@@]3(C[C@H]21)[C@@H](OCCN1CCOCC1)O[C@@H]1O[C@@]2(C)CC[C@H]4[C@H](C)CC[C@@H]3[C@@]14OO2`, for which the IC50 in experiment [1], in [2] and in experiment [3] was > 20 µM throughout.

For `COc1ccc2c(c1)CCN1O[C@@]3(C[C@H]21)[C@@H](OCCN1CCN(C)CC1)O[C@@H]1O[C@@]2(C)CC[C@H]4[C@H](C)CC[C@@H]3[C@@]14OO2`, the IC50 in [1] was > 20 µM; in [2], 17.9 µM; in experiment [3], 16.9 µM.

For `COc1ccc2c(c1)CCN1O[C@@]3(C[C@H]21)C(=O)O[C@@H]1O[C@@]2(C)CC[C@H]4[C@H](C)CC[C@@H]3[C@@]14O2`, the IC50 came to 15.4 µM in experiment [2] and 13.4 µM in experiment [3].

Consider `COc1ccc2c(c1)CCN1O[C@@]3(C[C@@H]21)C(=O)O[C@@H]1O[C@@]2(C)CC[C@H]4[C@H](C)CC[C@@H]3[C@@]14O2`, for which the IC50 in experiment [2] and in experiment [3] was > 20 µM each time.

With `CCCCCCCCCCCCCCNC(=O)C[C@H]1O[C@@H]2O[C@@]3(C)CC[C@H]4[C@H](C)CC[C@@H]([C@H]1C)[C@@]24OO3`, the IC50 in experiment [9] turned out to be 0.46 µM.

In [10], `C[C@H]1[C@@H](O[C@H](C#N)c2ccc(Br)cc2)O[C@@H]2O[C@@]3(C)CC[C@H]4[C@H](C)CC[C@@H]1[C@@]24OO3` showed a half-inhibitory concentration (IC50) of 0.01 µM.

Take `C[C@@H]1CC[C@H]2[C@@H](C)C(=O)O[C@@H]3O[C@@]4(C)CC[C@@H]1[C@]32OO4` [ARTEMISININ]: the IC50 in experiment [1], in experiment [2] and in experiment [3] was > 20 µM throughout.

As for `CC[C@]1(O)C[C@H]2CN(CCc3c([nH]c4ccccc34)[C@@](C(=O)OC)(c3cc4c(cc3OC)N(C=O)[C@H]3[C@@](O)(C(=O)OC)[C@H](OC(C)=O)[C@]5(CC)C=CCN6CC[C@]43[C@@H]65)C2)C1` [VINCRISTINE], the IC50 in experiment [1] worked out at 0.0368 µM; in [2], 0.00087 µM; in experiment [3], 0.387 µM.
